{"data": "Published values gathered from unrelated publications", "PTGS2": "Prostaglandin G/H synthase 2 (PTGS2, Homo sapiens, UniProt P35354)", "Dipeptidyl peptidase 2": "Dipeptidyl peptidase 2 (Homo sapiens, UniProt Q9UHL4)", "CASP7": "Caspase-7 (CASP7, Homo sapiens, UniProt P55210)", "note": "Compare with care: the assays were run in different laboratories."}
{"Structure (SMILES)": "CN(C)Cc1ccc(-c2nc3ccccc3s2)c(-c2cccc(O)c2)c1", "target": "PTGS2", "test": "enzyme activity, inhibitor, absorbance", "setting": "10 µM", "inhibition [%]": 1}
{"Structure (SMILES)": "N=C(N)c1ccc2cc(OC(=O)c3ccc(N=C(N)N)cc3)ccc2c1", "target": "Dipeptidyl peptidase 2", "test": "enzyme activity, inhibitor", "setting": "10 µM", "inhibition [%]": 29}
{"Structure (SMILES)": "Oc1ccc(-c2ncccc2-c2nc3ccccc3s2)cc1", "target": "PTGS2", "test": "enzyme activity, inhibitor, absorbance", "setting": "10 µM", "inhibition [%]": 8}
{"Structure (SMILES)": "N#Cc1ccc(NCCNCC(=O)N2N=CCC2C#N)nc1 (centres unmarked)", "target": "Dipeptidyl peptidase 2", "test": "enzyme activity, inhibitor", "setting": "100 µM", "inhibition [%]": 77}
{"Structure (SMILES)": "Cc1ccc(-c2nc3ccccc3s2)c(-c2ccc(O)cc2)c1", "target": "PTGS2", "test": "enzyme activity, inhibitor, absorbance", "setting": "10 µM", "inhibition [%]": 35.4}
{"Structure (SMILES)": "CC(C)N1CCC[C@H]1CNC(=O)c1cn(C2CCCC2)c(=O)c2c1c1ccccc1n2C", "target": "Neuropeptide Y receptor type 2 (NPY2R, Homo sapiens, UniProt P49146)", "test": "ligand displacement, radioligand", "setting": "10 µM", "inhibition [%]": 3}
{"Structure (SMILES)": "CS(=O)(=O)c1ccc(-c2ncccc2-c2nc3ccccc3s2)cc1", "target": "PTGS2", "test": "enzyme activity, inhibitor, absorbance", "setting": "10 µM", "inhibition [%]": 84.7}
{"Structure (SMILES)": "CCOC(=O)c1ccc(OC(=O)CCCCCNC(=N)N)cc1", "target": "CASP7", "test": "enzyme activity, inhibitor", "setting": "10 µM", "inhibition [%]": 1}
{"Structure (SMILES)": "Cc1ccc(-c2nc3ccccc3s2)c(-c2cccc(O)c2)c1", "target": "PTGS2", "test": "enzyme activity, inhibitor, absorbance", "setting": "10 µM", "inhibition [%]": 29}
{"Structure (SMILES)": "C1=Cc2ccccc2Nc2ccccc21", "target": "Dihydrofolate reductase (folA, Escherichia coli, UniProt P0ABQ4)", "test": "enzyme activity, inhibitor", "setting": "1 mM", "inhibition [%]": "~87"}
{"Structure (SMILES)": "Cn1cc(-c2cc(F)cc(N3CCn4c(cc5c4CCCC5)C3=O)c2CO)cc(Nc2ccc(N3CCN(C4COC4)CC3)cn2)c1=O", "target": "Dual specificity tyrosine-phosphorylation-regulated kinase 3 (DYRK3, Homo sapiens, UniProt O43781)", "test": "enzyme activity, inhibitor", "setting": "0.1 µM", "inhibition [%]": 5}
{"Structure (SMILES)": "CC(=O)N[C@@H](CC(=O)O)C(=O)N[C@@H](CC(N)=O)C(=O)N[C@@H](CC(C)C)C(=O)N[C@H](C=O)CC(=O)O", "target": "CASP7", "test": "enzyme activity, inhibitor", "setting": "5 nM", "inhibition [%]": 8}
{"Structure (SMILES)": "COc1cc(Nc2ncc(F)c(Nc3ccc4c(n3)NC(=O)C(C)(C)O4)n2)cc(OC)c1OC", "target": "Serine/threonine-protein kinase pim-3 (PIM3, Homo sapiens, UniProt Q86V86)", "test": "binding, competition with immobilised ligand", "setting": "10 µM", "inhibition [%]": 38}
{"Structure (SMILES)": "Cn1cc(-c2cccc(N3CCc4c(sc5c4CC(C)(C)C5)C3=O)c2CO)cc(Nc2ccncn2)c1=O", "target": "Protein kinase C zeta type (PRKCZ, Homo sapiens, UniProt Q05513)", "test": "enzyme activity, inhibitor", "setting": "1 µM", "inhibition [%]": 10}
{"Structure (SMILES)": "CCN(CC)CCCC[C@H](NC(=O)[C@H](CC(C)C)NC(=O)[C@H](C)NC(=O)[C@H](Cc1ccccc1)NC(=O)c1ccc(C(C)(C)C)cc1)C(=O)N[C@@H](CO)C(=O)OC", "target": "5-hydroxytryptamine receptor 1B (Htr1b, Rattus norvegicus, UniProt P28564)", "test": "ligand displacement, radioligand", "setting": "10 µM", "inhibition [%]": -11}
{"Structure (SMILES)": "C#Cc1n[nH]c2c(-c3cn(C(C)c4ccccn4)c(=O)[nH]c3=O)cc(F)cc12 (centres unmarked)", "target": "Ribosomal protein S6 kinase beta-1 (RPS6KB1, Homo sapiens, UniProt P23443)", "test": "enzyme activity, inhibitor", "setting": "1 µM", "inhibition [%]": -2.1}
{"Structure (SMILES)": "Nc1ccc(-c2ccccc2)c(-c2nc3ccccc3s2)c1", "target": "PTGS2", "test": "enzyme activity, inhibitor, absorbance", "setting": "10 µM", "inhibition [%]": 12.4}
{"Structure (SMILES)": "CC(C)C[C@H](NC(=O)[C@H](Cc1ccccc1)NC(=O)c1cnccn1)B(O)O", "target": "Serine protease HTRA2, mitochondrial (HTRA2, Homo sapiens, UniProt O43464)", "test": "enzyme activity, inhibitor", "setting": "33 µM", "inhibition [%]": "< 5"}
{"Structure (SMILES)": "CN(C)C(=O)COC(=O)Cc1ccc(OC(=O)c2ccc(NC(=N)N)cc2)cc1", "target": "Ubiquitin carboxyl-terminal hydrolase isozyme L3 (UCHL3, Homo sapiens, UniProt P15374)", "test": "enzyme activity, inhibitor", "setting": "10 µM", "inhibition [%]": 3}
{"Structure (SMILES)": "O=C(Nc1cccnn1)N1CCN([C@@H]2CCOc3cc(C(F)(F)F)ccc32)CC1", "target": "Glucagon receptor (GCGR, Homo sapiens, UniProt P47871)", "test": "cell-free assay", "setting": "20 µM", "inhibition [%]": -1}
